Experimental data gathered from unrelated publications.
Lines come from different studies, so protocols differ.

Compound | host | matrix | route | dose | setting | quantity | result
COC1=CC(c2ccc[nH]2)=N/C1=C\c1cc(Cc2ccc(OC(F)(F)F)cc2)c(C)[nH]1.Cl | male CD-1 mouse | plasma | oral | 40 mg/kg | single dose | MRT(0-t) | 34.4 h
CCOC(=O)C1=C(CN2CCC[C@@H]2C(=O)Nc2ccc(B(O)O)cc2)NC(c2nccs2)=N[C@H]1c1ccc(F)cc1Br | CD-1 mouse | plasma | oral | 10 mg/kg |  | MRT(0-inf) | 1 h
Cc1nc2ccc(OCc3ccc(C(F)(F)F)cc3)cc2[nH]1 | male BALB/c mouse | plasma | oral | 10 mg/kg |  | MRT(0-inf) | 4.04 h
COC1=CC(c2ccc[nH]2)=N/C1=C\c1[nH]c(Cc2ccc(OC(F)(F)F)cc2)cc1Cc1ccc(OC(F)(F)F)cc1 | male CD-1 mouse | liver | oral | 40 mg/kg | single dose | MRT(0-t) | 22.2 h
CCOC(=O)c1c(NC(=O)CNC(C)C)sc2c1CCCCC2 | male mouse | plasma | intraperitoneal | 5 mg/kg | single dose | MRT(0-inf) | 1.79 h
Cc1ccc(CCC(=O)Nc2nnc(S(N)(=O)=O)s2)cc1 | male BALB/c mouse | plasma | oral | 20 mg/kg |  | MRT | 3.74 h
O=C1CCC(N2Cc3cc(C4CCN(Cc5ccccc5)CC4)ccc3C2=O)C(=O)N1 (stereo not shown) | male CD-1 mouse | plasma | intravenous | 1 mg/kg |  | MRT(0-inf) | 3.34 h
OCc1nc2ccc(NCc3ccc(C(F)(F)F)cc3)cc2[nH]1 | male BALB/c mouse | plasma | intravenous | 1 mg/kg |  | MRT(0-inf) | 1.1 h
C[C@@H]1COCCN1c1cc(=O)n2c(n1)N(Cc1cncc(Cl)c1)[C@H](C(F)(F)F)CC2 | C57BL/6 mouse | plasma | intraperitoneal | 10 mg/kg | single dose | MRT(0-t) | 0.45 h
CC[C@H](C)[C@H](NC(=O)[C@H](CCC(=O)O)NC(=O)[C@H](CCC(=O)O)NC(=O)[C@@H]1CCCN1C(=O)[C@H](CO)NC(=O)[C@H](C)NC(=O)[C@H](CC(=O)O)NC(=O)[C@H](CCC(=O)O)NC(=O)[C@H](CCC(=O)O)NC(=O)[C@@H]1CCCN1C(=O)[C@H](CCCCNC(=O)COCCOCCNC(=O)COCCOCCNC(=O)CC[C@H](NC(=O)CCCCCCCCCCCCCCCCC(=O)O)C(=O)O)NC(=O)[C@H](C)NC(=O)[C@@H]1CCCN1C(=O)[C@H](C)NC(=O)CC(C)C)C(=O)N[C@@H](CCC(N)=O)C(=O)N[C@@H](CCCNC(=N)N)C(=O)N[C@@H](Cc1ccc(O)cc1)C(=O)N[C@@H](Cc1ccc(O)cc1)C(=O)N[C@H](C(=O)N[C@@H](CO)C(=O)N[C@@H](CC(C)C)C(=O)N[C@@H](CCCNC(=N)N)C(=O)N[C@@H](Cc1c[nH]cn1)C(=O)N[C@@H](Cc1ccc(O)cc1)C(=O)N[C@@H](Cc1ccc(O)cc1)C(=O)N[C@@H](CC(N)=O)C(=O)N[C@@H](Cc1c[nH]c2ccccc12)C(=O)N[C@@H](CC(C)C)C(=O)N[C@H](C(=O)N[C@@H](CCCNC(=N)N)C(=O)N[C@@H](CCC(N)=O)C(=O)N[C@@H](CCCNC(=N)N)C(=O)N[C@@H](Cc1ccc(O)cc1)C(N)=O)[C@@H](C)O)C(C)C | male NMRI mouse | plasma | subcutaneous | 30 nmol/kg | single dose | MRT | 18 h
